Experimental data from ChEMBL document CHEMBL2176912, “Diphenyl purine derivatives as peripherally selective cannabinoid receptor 1 antagonists” (J Med Chem, 2012).

Legend:
Cannabinoid receptor 2 = Cannabinoid receptor 2 (Homo sapiens, UniProt P34972); assay: Displacement of [3H]CP55940 from human CB2 receptor expressed in CHO-K1 cells; format: cell-based
Cannabinoid receptor 1 [1] = biological target: T1, Cannabinoid receptor 1 (Homo sapiens, UniProt P21554); assay: Displacement of [3H]CP55940 from human CB1 receptor expressed in CHO-K1 cells; format: cell-based
Cannabinoid receptor 1 [2] = biological target: T1, Cannabinoid receptor 1; assay: Antagonist activity at human CB1 receptor transfected in CHO-K1 cells co-expressing Galphaq16 assessed as intracellular calcium mobilization using Calcein-4 AM by fluorescence assay; format: functional, cell-based
In short: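 CHO-K1 cells engineered to coexpress human CB1 and Gαq16. Calcium flux read with fluorescent dye Calcein-4 AM on a plate reader. Antagonism measured as rightward shift of the CP55940 concentration–response curve. Ke = [ligand]/(DR−1), where DR is the ratio of CP55940 EC50 with and without test agent. Values are averages of 3–6 measurements.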

CHO-K1 = assay: Selectivity ratio of Ki for human CB2 receptor expressed in CHO-K1 cells to Ki for human CB1 receptor expressed in CHO-K1 cells
MDCK = assay: Permeability from apical to basolateral side in dog MDCK cells expressing MDR-1 gene; format: ADME, cell-based, Canis lupus familiaris
In short: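 MDCK-mdr1 cells grown on Transwell-type filters for 4 days to confluence in DMEM/F12 with 10% FBS and antibiotics. Compound applied apically at 10 μM in HBSS with 25 mM D-glucose, HEPES-buffered to pH 7.4. Incubated 1 h at 37 °C; apical and basal samples quantified by LC-MS/MS (MRM). Averages of 2–3 measurements.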

Nucleic Acid [3] = assay: Ratio of drug uptake in brain to plasma of Sprague-Dawley rat brain at 10 mg/kg, po after 480 mins; format: ADME, organism-based; design: dose 10 mg/kg, route oral; details: 8 h
In short: (§1)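 Male Sprague–Dawley rats, 8 weeks old, dosed orally at 10 mg/kg in food-grade corn oil; 3–4 animals per time point. Plasma and unperfused brain collected post dose. Brain homogenized in 50:50 ethanol/water; plasma and homogenate extracted with acetonitrile and centrifuged. Analysed by LC-MS/MS against standards prepared in blank matrix. Ratio taken from brain and plasma concentrations.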

Nucleic Acid [4] = assay: Ratio of drug uptake in brain to plasma of Sprague-Dawley rat brain at 10 mg/kg, po after 240 mins; format: ADME, organism-based; design: dose 10 mg/kg, route oral; details: 4 h; in short: as §1
Nucleic Acid [5] = assay: Ratio of drug uptake in brain to plasma of Sprague-Dawley rat brain at 10 mg/kg, po after 120 mins; format: ADME, organism-based; design: dose 10 mg/kg, route oral; details: 2 h; in short: as §1
Nucleic Acid [6] = assay: Ratio of drug uptake in brain to plasma of Sprague-Dawley rat brain at 10 mg/kg, po after 60 mins; format: ADME, organism-based; design: dose 10 mg/kg, route oral; details: 1 h; in short: as §1
Nucleic Acid [7] = assay: Ratio of drug uptake in brain to plasma of Sprague-Dawley rat brain at 10 mg/kg, po after 30 mins; format: ADME, organism-based; design: dose 10 mg/kg, route oral; details: 0.5 h; in short: as §1
[8] = Drug uptake in Sprague-Dawley rat brain at 10 mg/kg, po after 480 mins; format: ADME, organism-based; design: dose 10 mg/kg, route oral; details: read-out: Drug uptake
In short: (§2)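 Male Sprague–Dawley rats, 8 weeks old, given 10 mg/kg orally in food-grade corn oil. Three to four animals per time point. Plasma and unperfused brain collected at 0.5–8 h. Brain homogenized in 50:50 ethanol/water. Samples protein-precipitated with acetonitrile and analysed by LC-MS/MS on a C18 column against standards in blank matrix.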

[9] = Drug uptake in Sprague-Dawley rat brain at 10 mg/kg, po after 240 mins; format: ADME, organism-based; design: dose 10 mg/kg, route oral; details: read-out: Drug uptake; in short: as §2
[10] = Drug uptake in Sprague-Dawley rat brain at 10 mg/kg, po after 120 mins; format: ADME, organism-based; design: dose 10 mg/kg, route oral; details: read-out: Drug uptake; in short: as §2
[11] = Drug uptake in Sprague-Dawley rat brain at 10 mg/kg, po after 60 mins; format: ADME, organism-based; design: dose 10 mg/kg, route oral; details: read-out: Drug uptake; in short: as §2
[12] = Drug uptake in Sprague-Dawley rat brain at 10 mg/kg, po after 30 mins; format: ADME, organism-based; design: dose 10 mg/kg, route oral; details: read-out: Drug uptake; in short: as §2
[13] = Plasma concentration in Sprague-Dawley rat at 10 mg/kg, po after 240 mins; format: ADME, organism-based; design: dose 10 mg/kg, route oral; in short: as §2
[14] = Plasma concentration in Sprague-Dawley rat at 10 mg/kg, po after 120 mins; format: ADME, organism-based; design: dose 10 mg/kg, route oral; in short: as §2
[15] = Plasma concentration in Sprague-Dawley rat at 10 mg/kg, po after 60 mins; format: ADME, organism-based; design: dose 10 mg/kg, route oral; in short: as §2
[16] = Plasma concentration in Sprague-Dawley rat at 10 mg/kg, po after 30 mins; format: ADME, organism-based; design: dose 10 mg/kg, route oral; in short: as §2
Liver = assay: Metabolic stability in human liver S9 fraction assessed as compound remaining after 120 mins; format: ADME, subcellular; details: s9, 2 h
In short: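 Pooled mixed-gender human hepatic S9 at 1 mg/mL. Compound at 10 μM final in 50 mM potassium phosphate pH 7.4 with 3 mM MgCl2 and NADPH regeneration (NADP 1 mM, glucose-6-phosphate 5 mM, G6PDH 1 unit/mL). Triplicates incubated 0, 15, 30, 60, 120 min, stopped with 3 vol acetonitrile, LC-MS/MS against matrix standard curves; percent remaining at 120 min.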

Plasma = assay: Metabolic stability in human plasma assessed as compound remaining after 60 mins; format: ADME, cell-free; details: 1 h
In short: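 Pooled mixed-gender human plasma, 1 mL per sample at 37 °C. Compound at 10 μM final, sampled at 0, 30 and 60 min after 5 min preincubation. Reaction stopped with acetonitrile, LC-MS/MS quantitation; percent remaining at 60 min.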

T1 sequence (P21554 whole entry): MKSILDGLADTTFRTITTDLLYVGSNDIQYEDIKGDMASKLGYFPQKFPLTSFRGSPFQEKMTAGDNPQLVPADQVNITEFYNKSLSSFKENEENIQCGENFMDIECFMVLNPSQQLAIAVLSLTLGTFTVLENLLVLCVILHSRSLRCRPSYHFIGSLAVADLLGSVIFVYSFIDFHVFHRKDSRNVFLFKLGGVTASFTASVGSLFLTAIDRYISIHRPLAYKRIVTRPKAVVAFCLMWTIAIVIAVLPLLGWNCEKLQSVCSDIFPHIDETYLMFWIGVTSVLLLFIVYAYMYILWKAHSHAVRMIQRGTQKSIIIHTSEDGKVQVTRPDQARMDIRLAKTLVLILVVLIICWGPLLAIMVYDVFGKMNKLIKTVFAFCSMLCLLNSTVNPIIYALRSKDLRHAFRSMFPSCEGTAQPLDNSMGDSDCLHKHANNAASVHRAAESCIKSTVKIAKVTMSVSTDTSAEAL
Sequence of Cannabinoid receptor 2 (P34972 whole entry): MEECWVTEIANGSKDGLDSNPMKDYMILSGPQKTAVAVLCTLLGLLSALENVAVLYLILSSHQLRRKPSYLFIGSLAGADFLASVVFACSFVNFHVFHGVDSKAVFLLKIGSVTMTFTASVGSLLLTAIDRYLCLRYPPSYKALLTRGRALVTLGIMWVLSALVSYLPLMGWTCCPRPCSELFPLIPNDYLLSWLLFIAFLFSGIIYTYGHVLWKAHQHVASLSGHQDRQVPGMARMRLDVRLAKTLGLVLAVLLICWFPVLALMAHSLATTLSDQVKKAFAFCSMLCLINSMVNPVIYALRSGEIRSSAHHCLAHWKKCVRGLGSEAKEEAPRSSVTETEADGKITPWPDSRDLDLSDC

Compound | Ki (Cannabinoid receptor 2) [nM] | Ki (Cannabinoid receptor 1 [1]) [nM] | Ke (Cannabinoid receptor 1 [2]) [nM] | Ratio Ki (CHO-K1) | also measured
O=S(=O)(NC1CCN(c2ncnc3c2nc(-c2ccccc2Cl)n3-c2ccc(Cl)cc2)CC1)c1ccccc1 | 5860 | 1.2 | 0.3 | 4890 | 
CCNC(=O)NC1(c2ccccc2)CCN(c2ncnc3c2nc(-c2ccccc2Cl)n3-c2ccc(Cl)cc2)CC1 | 4640 | 195 |  | 24 | 
Cc1c(C(=O)N2CCC(C(N)=O)(c3ccccc3)CC2)nn(-c2ccc(Cl)cc2Cl)c1-c1ccc(Cl)cc1 |  |  | 0.45 | 1600 | permeability (MDCK): 8%
CS(=O)(=O)NC1CCN(c2ncnc3c2nc(-c2ccccc2Cl)n3-c2ccc(Cl)cc2)CC1 | 1070 | 29 |  | 37 | 
CC(C)(C)OC(=O)NC1CCN(c2ncnc3c2nc(-c2ccccc2Cl)n3-c2ccc(Cl)cc2)CC1 | 1710 | 1.5 | 11 | 1140 | 
CCCCNC(=O)NC1(c2ccccc2)CCN(c2ncnc3c2nc(-c2ccccc2Cl)n3-c2ccc(Cl)cc2)CC1 | > 20000 | 269 |  |  | 
CC(=O)N1CCC[C@H](Nc2ncnc3c2nc(-c2ccccc2Cl)n3-c2ccc(Cl)cc2)C1 |  |  | 4450 |  | 
CCCCNC(=O)NC1CCN(c2ncnc3c2nc(-c2ccccc2Cl)n3-c2ccc(Cl)cc2)CC1 | 1550 | 25 |  | 62 | 
O=C(NC1CCN(c2ncnc3c2nc(-c2ccccc2Cl)n3-c2ccc(Cl)cc2)CC1)c1ccccc1 |  |  | 0.7 |  | 
CC(=O)N1CCC[C@@H](Nc2ncnc3c2nc(-c2ccccc2Cl)n3-c2ccc(Cl)cc2)C1 |  |  | 920 |  | 
CC(C)NC(=O)NC1CCN(c2ncnc3c2nc(-c2ccccc2Cl)n3-c2ccc(Cl)cc2)CC1 | 2450 | 14 |  | 175 | 
CS(=O)(=O)NC1(c2ccccc2)CCN(c2ncnc3c2nc(-c2ccccc2Cl)n3-c2ccc(Cl)cc2)CC1 |  |  | 2.9 | 153 | BPR (Nucleic Acid [3]): 0.1; BPR (Nucleic Acid [4]): 0.11; BPR (Nucleic Acid [5]): 0.1; BPR (Nucleic Acid [6]): 0.08; BPR (Nucleic Acid [7]): 0.05; concentration at 8 h [8]: 89 ng/mL; concentration at 4 h [9]: 184 ng/mL; concentration at 2 h [10]: 122 ng/mL; concentration at 1 h [11]: 58 ng/mL; concentration at 0.5 h [12]: 38 ng/mL; concentration at 4 h [13]: 1650 ng/mL; concentration at 2 h [14]: 1190 ng/mL; concentration at 1 h [15]: 767 ng/mL; concentration at 0.5 h [16]: 752 ng/mL; Stability (Liver): > 90%; Stability (Plasma): > 90%; permeability (MDCK): < 1%
CC(C)(C)NC(=O)NC1(c2ccccc2)CCN(c2ncnc3c2nc(-c2ccccc2Cl)n3-c2ccc(Cl)cc2)CC1 | 20000 | 25.5 |  | 784 | Stability (Liver): 43%; Stability (Plasma): > 90%; permeability (MDCK): < 1%
CCNC(=O)N1CCC[C@@H](Nc2ncnc3c2nc(-c2ccccc2Cl)n3-c2ccc(Cl)cc2)C1 |  |  | 1500 |  | 
O=C(NC1CCN(c2ncnc3c2nc(-c2ccccc2Cl)n3-c2ccc(Cl)cc2)CC1)C(F)(F)F |  |  | 3.2 |  | 
CS(=O)(=O)N1CCC[C@@H](Nc2ncnc3c2nc(-c2ccccc2Cl)n3-c2ccc(Cl)cc2)C1 |  |  | 346 |  | 
CC(C)(C)OC(=O)N1CCC(Nc2ncnc3c2nc(-c2ccccc2Cl)n3-c2ccc(Cl)cc2)CC1 | 14000 | 24 | 92 | 568 | 
CCCNC(=O)NC1(c2ccccc2)CCN(c2ncnc3c2nc(-c2ccccc2Cl)n3-c2ccc(Cl)cc2)CC1 | 7780 | 220 | 99 | 35 | 
CC(C)(C)OC(=O)NC1(c2ccccc2)CCN(c2ncnc3c2nc(-c2ccccc2Cl)n3-c2ccc(Cl)cc2)CC1 | 13900 | 7.1 |  | 1960 | permeability (MDCK): < 1%
NC(=O)C1(c2ccccc2)CCN(c2ncnc3c2nc(-c2ccccc2Cl)n3-c2ccc(Cl)cc2)CC1 | 5510 | 1.79 | 9 | 3080 | Stability (Liver): > 90%; Stability (Plasma): > 90%; permeability (MDCK): 6%
CCCCNC(=O)N1CCC(Nc2ncnc3c2nc(-c2ccccc2Cl)n3-c2ccc(Cl)cc2)CC1 | > 20000 | 3340 | 71 |  | 
CS(=O)(=O)N1CCC[C@H](Nc2ncnc3c2nc(-c2ccccc2Cl)n3-c2ccc(Cl)cc2)C1 |  |  | 6040 |  | 
CC(C)NC(=O)NC1(c2ccccc2)CCN(c2ncnc3c2nc(-c2ccccc2Cl)n3-c2ccc(Cl)cc2)CC1 | 8950 | 337 | 46 | 27 | 
CCCNC(=O)NC1CCN(c2ncnc3c2nc(-c2ccccc2Cl)n3-c2ccc(Cl)cc2)CC1 | 153 | 28 |  | 5 | 
NC1(c2ccccc2)CCN(c2ncnc3c2nc(-c2ccccc2Cl)n3-c2ccc(Cl)cc2)CC1 | 1660 | 11 |  | 151 | permeability (MDCK): < 1%
CCNC1(C(N)=O)CCN(c2ncnc3c2nc(-c2ccccc2Cl)n3-c2ccc(Cl)cc2)CC1 [OTENABANT] |  |  |  |  | permeability (MDCK): 40%
CCNC(=O)N1CCC[C@H](Nc2ncnc3c2nc(-c2ccccc2Cl)n3-c2ccc(Cl)cc2)C1 |  |  | 1150 |  | 
